Measured values published in ChEMBL document CHEMBL4513216, “Probing the Open Global Health Chemical Diversity Library for Multistage-Active Starting Points for Next-Generation Antimalarials” (ACS Infect Dis, 2020).

Assay: Toxicity liver stage against HepG2, at 10uM
Format: cell-based
Design: test concentration 10 uM, cell line HepG2-A16-CD81EGFP
Settings: human, HepG2-A16-CD81EGFP cells; read-out: INHIBITION
Outline: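 Uninfected HepG2-A16-CD81EGFP cells, 3 × 10^3 per well, 1536-well, plated on prespotted compound at 10 μM final, parasite-free screening media added to match infected plates; puromycin 10 μM positive, DMSO 0.5% negative; run in parallel with 48 h PbLuc assay at 37 °C, 5% CO2; viability by CellTiter-Glo luminescence, normalized to controls.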

| Structure (SMILES) | cytotoxicity at 10 µM |
| --- | --- |
| N#Cc1c(-c2ccccc2)csc1N | 2.42% |
| c1ccc2c(c1)COC1(CCCC1)N2 | 10.4% |
| CCCN(CCC)CCNc1c(-c2ccccc2)c(=O)c1=O | -82.1% |
| CCCS(=O)(=O)N1CC(=O)N(Cc2cccc(OC)c2OC)CC(O)C1 (stereo unspecified) | -12.9% |
| Cc1cc(CN2CCC(CNS(=O)(=O)c3ccc(C)s3)CC2)c(C)o1 | 3.39% |
| Cc1ccccc1C(=O)N1CC2(COC(C)(C)OC2)C1 | 4.56% |
| COc1cccc(CN2C[C@H]3CCNCC[C@H]3S2(=O)=O)c1 | -8.81% |
| c1csc(CN2C[C@H]3CCC[C@@]3(COCC3CCOCC3)C2)n1 | -1.99% |
| CCn1nc(C)c2c1cnn2CC(=O)NC(C)c1cccc(OC)c1 (stereo unspecified) | 25.8% |
| CC(=O)N[C@@H]1CN(C(=O)CC2CC2)C[C@H]1O | -7.1% |
| CC(=O)N1CCC(c2cnc(-c3c(C)n[nH]c3C)cn2)CC1 | -17.1% |
| C[C@H](NC(=O)C1CC1)c1nc2cc(-c3ccc(F)cc3)ncn2n1 | -23% |
| CC(C)(C)C(=O)N1CCCC(c2ncncc2-c2ccncc2)C1 (stereo unspecified) | 4.03% |
| COCC(=O)N1CCC(c2cc3n(n2)[C@@H](C(F)(F)F)C[C@@H](C)N3)CC1 | -26.5% |
| CCC(=O)N1CCC(Cc2cc(Nc3ncccn3)ncn2)CC1 | -4.05% |
| O=C(c1ccc(Cl)cc1)N1CCn2c(nn(-c3ccncc3)c2=O)C1 | 27.5% |
| CN(C(=O)CSc1ncc[nH]1)c1ccccc1 | 11.1% |
| O=c1cc(CN(CCO)C2CC2)nc2ccc(Cl)cn12 | 14.7% |
| Cc1nc(NS(=O)(=O)c2cc(C)c(Br)cc2C)no1 | 5.42% |
| COCCCN1Cc2cccc(NC(=O)c3ccccc3Cl)c2C1 | -4.34% |
| Cc1ncc(CNC(CCO)C2CCCCC2)s1 (stereo unspecified) | -48.7% |
| O=C(c1ccccc1)N1CCN(C2CCc3ccc(F)cc32)CC1 (stereo unspecified) | 11.1% |
| COc1ccc(OC)c(C(=O)Nc2cccnc2-n2cncn2)c1 | -17% |

| Structure (SMILES) | cytotoxicity at 10 µM |
| --- | --- |
| Cc1nc(-c2ccc(S(=O)(=O)N3CCSCC3)cc2)co1 | 5.18% |
| Cc1nc(CNc2cccc(Cl)c2Cl)cs1 | 11.4% |
| N#Cc1cccc(-c2ncnn2CC2(O)CCCCC2)c1 | 8.83% |
| Cc1noc(CCCC(=O)N2CCCCC2CNS(C)(=O)=O)n1 (stereo unspecified) | -0.88% |
| Cn1cccc1CNCc1nnc2n1CCCC2C(F)(F)F (stereo unspecified) | -7.53% |
| CCOc1ccccc1NC(C)C(=O)N(C)Cc1cccc(F)c1 (stereo unspecified) | 12.1% |
| O=C(CCc1ccncc1)N1CCc2cc(Cl)cc(Cl)c2C1 | -24.3% |
| O=C(COc1cccc2c1CCC2=O)NCc1ccccc1Cl | -3.46% |
| c1nc(N2CCOC(Cn3cncn3)C2)c2sccc2n1 (stereo unspecified) | 16.7% |
| Cc1cc2cc(CNC3CCN(S(C)(=O)=O)CC3)oc2cc1C | -0.779% |
| Cc1ncsc1CNCC(C)c1nc2ccccc2o1 (stereo unspecified) | 4.17% |
| CCN1CCN(c2ccc(C(=O)NC(C)CCOC)cc2)CC1 (stereo unspecified) | 8.7% |
| Cc1ccccc1CS(=O)(=O)CC(=O)N(C)Cc1ccccc1 | 2.84% |
| COCc1nc(C(=O)N2CCN(Cc3cc(C)on3)CC2)cs1 | -15% |
| Cc1nc(C)c(CCNc2ccc(S(N)(=O)=O)cc2C#N)s1 | -62.2% |
| COc1cccc(CC2CCCN2CCCO)c1 (stereo unspecified) | -37.5% |
| CN(CC1CCN(CCO)CC1)CC(O)c1ccc(F)c(F)c1 (stereo unspecified) | -51.5% |
| Cc1nc(CN2CCC23CCN(Cc2ccco2)CC3)cs1 | -114% |
| O=C1CC[C@@H]2[C@@H](CCN2S(=O)(=O)C2CC2)N1CC1CC1 | -79.4% |
| Cn1c2c(ccc1=O)CC(NC(=O)c1ccsc1)CC2 (stereo unspecified) | -1.87% |
| CCN1CCOCC2(C1)CN(C(=O)c1c(C)noc1C)CCO2 (stereo unspecified) | 13.8% |
| CN(C)CCOCc1cncc2c1CCN(C(=O)c1cscn1)C2 | -102% |
| CC(C)n1c2ccccc2c2c1cc(C(=O)N(C)C)n2S(C)(=O)=O | -90.8% |

| Structure (SMILES) | cytotoxicity at 10 µM |
| --- | --- |
| C[C@@H]1CN(C(=O)[C@H]2CCCO2)C[C@]12CCN(c1ccsc1)C2=O | -77.8% |
| O=C(c1ccncc1)N1CCc2ncnc(C3CCOC3)c2CC1 (stereo unspecified) | -73.2% |
| COCC(=O)N1CCO[C@H]2[C@H](OC)CC[C@@H]21 | 6.61% |
| c1ccc(C[C@H]2CN(Cc3nccs3)CC[C@H]2OCC2CC2)cc1 | 5.27% |
| O=C(CC1CC1)N1CCC2(CC1)CN(c1ncccn1)CCO2 | 1.49% |
| O=C(NCCn1cccc1)C(c1cccnc1)N1CCCC1 (stereo unspecified) | -54.5% |
| CCN(CC)c1ncccc1CNCc1ccc(Cl)s1 | 10.6% |
| O=C(Nc1ccc2scnc2c1)N1CCN([C@H]2CCCC[C@@H]2O)CC1 | -53.6% |
| Cc1nn(C2CCCC2)c2nc(C(C)(C)CN3CCN(C)CC3)[nH]c12 | -6.61% |
| CCN(CCOC)C(=O)CCc1scnc1C | -15.8% |
| O=C(C1CCCC1)N1CCC(Nc2ccncn2)CC1 | -57.7% |
| CN(CCCc1cnn(C)c1)Cc1cc2n(n1)CCCNC2 | 6.49% |
| CCn1c(C)nnc1SCCNC(=O)c1cnc(N(C)C)nc1C | 6.9% |
| CCOc1ncccc1Cn1cc(-c2ccc(CO)o2)nn1 | -1.91% |
| Cc1[nH]c2c(F)cccc2c1CC(=O)N1CCC(NS(C)(=O)=O)CC1 | 7.58% |
| CNc1ccnc(NCCC(=O)Nc2ccccc2OC)n1 | -1.62% |
| CCn1ncnc1CN(CCOC)Cc1ccc(C)cc1 | -40.2% |
| CCc1nc(N2CCCC(CCCOC)C2)c2cnn(C)c2n1 (stereo unspecified) | 6.46% |
| Cc1nn(C)cc1-c1ccnc(N(C)Cc2ccon2)n1 | -8.71% |
| C=C(C)COc1ccccc1CN1CCCC(C(=O)NCCCO)C1 (stereo unspecified) | 7.36% |
| CCCC(=O)Nc1cc2c(cc1OC)NC(=O)CC2c1ccc(CC)o1 (stereo unspecified) | 2.01% |
| CN1CCN(CCC(F)(F)C(F)F)CC12CCNC(=O)CC2 (stereo unspecified) | -39.7% |
| CCOCCn1c(=O)n(Cc2ccccc2F)c2cc(C(=O)O)cnc21 | -6.46% |

| Structure (SMILES) | cytotoxicity at 10 µM |
| --- | --- |
| CSCCNC(=O)c1coc(COc2ccc(F)cc2)n1 | 1.75% |
| CN(C)S(=O)(=O)N1CCCC(CCC(=O)Nc2ccc(Cl)cc2)C1 (stereo unspecified) | -12.5% |
| Cc1nc(C)c(C(=O)N2CCc3[nH]nc(COc4ccccc4)c3C2)s1 | -3.09% |
| CN1CC(c2ccccc2)CC2(CCN(Cc3ncc[nH]3)CC2)C1 (stereo unspecified) | -1.21% |
| CNC(=O)c1ccc(C2CN(C(=O)c3cncs3)CCO2)nc1 (stereo unspecified) | -2.7% |
| c1ccc(Oc2ccc(CNCC3CNc4ccnn4C3)cn2)cc1 (stereo unspecified) | -15.6% |
| Clc1cccc(-c2nc(CNC3CCc4ncnn4C3)co2)c1 (stereo unspecified) | 2.56% |
| Cc1nnc2n1CCN(C(=O)c1cc(C)n(-c3cccnc3)c1C)C2 | -6.63% |
| Cc1ccc(NC2CCN(C(=O)Cc3cccs3)CC2)nn1 | -6.8% |
| Cc1noc(CN(Cc2cccs2)C2CCS(=O)(=O)C2)n1 (stereo unspecified) | -3.21% |
| Cc1nn(C)c(N(C)C)c1CNCCC(=O)NC1CCCCC1 | -13.4% |
| Cc1nc(CNCc2c(C(C)C)nn(C)c2N2CCOCC2)cs1 | -2.51% |
| O=C(c1ccccc1OC1CCCC1)N1CCCC(n2cncn2)C1 (stereo unspecified) | -0.0581% |
| COCc1ccccc1C(=O)N(C)Cc1ncc(C)c(OC)c1C | -7.55% |
| Cc1noc(C)c1CNC(=O)c1ccc(NC2CC2)nc1 | -3.91% |
| CC(C)OCCC(=O)N(C)CCCc1cc(-c2ccccc2)no1 | -15.3% |
| CC(=O)N(Cc1ncc(C(C)C)o1)C1CCN(CCn2cccn2)C1 (stereo unspecified) | -4.89% |
| Cc1ccccc1CNC(=O)CN1CCN(Cc2nccn2C)CC1 | -5.75% |
| Cc1noc(CN2CCC(c3ccnn3CCO)CC2)n1 | -9.62% |
| Cn1c(CN2CCCC2c2noc(C3CC3)n2)cc(=O)n(C)c1=O (stereo unspecified) | 4.04% |
| Cc1cnn(CC2CCCCN2C(=O)CN(C)C2CC2)c1 (stereo unspecified) | -1.23% |
| CNS(=O)(=O)c1cccc(CNC(=O)c2c(C)oc(C)c2C)c1 | -1.3% |
| CN(C)[C@@H]1CN(Cc2ccccc2O)C[C@H]1c1cn(C)c2ccccc12 | 6.6% |

| Structure (SMILES) | cytotoxicity at 10 µM |
| --- | --- |
| Cc1nn(CCC#N)c(C)c1CCC(=O)N(C)C | -7.33% |
| Cc1nc2c(c(NC(C)C)n1)CCN(Cc1cccnc1)CC2 | 6.4% |
| O=C(c1ccccc1-c1ccccc1)N1C[C@@H]2CNC[C@]2(C(=O)O)C1 | -0.265% |
| Cc1cccc(CN2CCc3[nH]nc(C(=O)N4CCNC(=O)C4)c3C2)n1 | 18.2% |
| Cc1n[nH]cc1CNC1CCN(c2ccccc2)CC1 | -52.2% |
| CC[C@@H]1N(CC2CCOCC2)CCC[C@]12CCC(=O)N2 | 18.1% |
| CC(=O)N1CCO[C@@H]2CN(S(=O)(=O)c3cccnc3)C[C@@H]2C1 | 3.02% |
| Cc1ccc(C(=O)N2CCC3(CC2)CN(c2ccccn2)CCO3)cc1 | -75.4% |
| O=C(NC1CC2(CCN(CCO)CC2)c2ccccc21)c1ccncc1 (stereo unspecified) | -9.54% |
| Cn1cc(CN2CCCC3(CCN(C(=O)c4cnccn4)C3)C2)cn1 (stereo unspecified) | -69.6% |
| CN(C)CCN1C(=O)CC[C@@H]2[C@H]1CCN2Cc1cccc(C#N)c1 | -89.1% |
| c1ccc(O[C@H]2CO[C@@]3(CCCN(Cc4nccs4)C3)C2)nc1 | -71.3% |
| O=C(c1ccco1)N1C[C@H]2CCCN(CC3CCOCC3)[C@H]2C1 | -0.285% |
| Cc1nc(C2(O)CCCNCC2)sc1CCOc1ccccc1 (stereo unspecified) | -28.5% |
| CN1C(=O)C2(CCNCC2)c2cc(F)ccc21 | -115% |
| O=C1CC[C@H]2[C@H](CCN2c2ncc(F)cn2)N1c1ccccc1 | 5.86% |
| Cc1cccc(N2CC[C@@H]3CN(C(=O)c4ccco4)CCO[C@@H]3C2)n1 | 10.5% |
| O=C(c1ccccc1)N1C[C@@H]2CCCO[C@@H]2[C@H](N2CCOCC2)C1 | -8.81% |
| CCN1CCc2c(sc3c2C(=O)NC(C=Cc2ccco2)N3)C1 (stereo unspecified) | -1.07% |
